Laboratory results as given in publication PMC6262736 (Pharmacology Research & Perspectives, 2018).
Where two headings read alike, the source gives them in different places.

Key:
SMNΔ7 mice = conditions: dosed once daily for 219 days, Study 5; cited from earlier work
SMN protein [1] = assay: SMN protein levels in brain and muscle of SMNΔ7 mice; assay type: in vivo; conditions: 7 days of once daily dosing, Study 4
[2] = Plasma, brain and CSF drug levels in rats; assay type: in vivo; conditions: Wistar, rat, brain / total plasma, po, 7.5 mg/kg/day
[3] = Predicted CSF‐to‐unbound plasma partition coefficient from L‐Mdr1a efflux ratio; parameters: species or system rat; conditions: based on the rodent ER and model from ref 25
Outline: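 pKp,uu derived as 1/[(1−γ)+γ·ER], with γ fixed at 0.753 and ER being the efflux ratio measured in L-Mdr1a cells.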

SMN protein [4] = conditions: SUNFISH Part 1 early interim data, dose‐dependent; cited from earlier work
[5] = Tissue distribution in cynomolgus monkeys; assay type: in vivo, cynomolgus monkeys (Macaca fascicularis); conditions: for concentration at 7 days / Kp at 7 days / concentration at 6 weeks after the last dose: cynomolgus monkey, oral, 3 mg/kg/day
severe SMA mice = conditions: cited from earlier work
human MDR1 = human MDR1 (Homo sapiens, UniProt P08183); assay: Bidirectional transport assay in L‐MDR1 cells; assay type: in vitro ADME; conditions: 1 μM
human MDR1, sequence (P08183 whole entry): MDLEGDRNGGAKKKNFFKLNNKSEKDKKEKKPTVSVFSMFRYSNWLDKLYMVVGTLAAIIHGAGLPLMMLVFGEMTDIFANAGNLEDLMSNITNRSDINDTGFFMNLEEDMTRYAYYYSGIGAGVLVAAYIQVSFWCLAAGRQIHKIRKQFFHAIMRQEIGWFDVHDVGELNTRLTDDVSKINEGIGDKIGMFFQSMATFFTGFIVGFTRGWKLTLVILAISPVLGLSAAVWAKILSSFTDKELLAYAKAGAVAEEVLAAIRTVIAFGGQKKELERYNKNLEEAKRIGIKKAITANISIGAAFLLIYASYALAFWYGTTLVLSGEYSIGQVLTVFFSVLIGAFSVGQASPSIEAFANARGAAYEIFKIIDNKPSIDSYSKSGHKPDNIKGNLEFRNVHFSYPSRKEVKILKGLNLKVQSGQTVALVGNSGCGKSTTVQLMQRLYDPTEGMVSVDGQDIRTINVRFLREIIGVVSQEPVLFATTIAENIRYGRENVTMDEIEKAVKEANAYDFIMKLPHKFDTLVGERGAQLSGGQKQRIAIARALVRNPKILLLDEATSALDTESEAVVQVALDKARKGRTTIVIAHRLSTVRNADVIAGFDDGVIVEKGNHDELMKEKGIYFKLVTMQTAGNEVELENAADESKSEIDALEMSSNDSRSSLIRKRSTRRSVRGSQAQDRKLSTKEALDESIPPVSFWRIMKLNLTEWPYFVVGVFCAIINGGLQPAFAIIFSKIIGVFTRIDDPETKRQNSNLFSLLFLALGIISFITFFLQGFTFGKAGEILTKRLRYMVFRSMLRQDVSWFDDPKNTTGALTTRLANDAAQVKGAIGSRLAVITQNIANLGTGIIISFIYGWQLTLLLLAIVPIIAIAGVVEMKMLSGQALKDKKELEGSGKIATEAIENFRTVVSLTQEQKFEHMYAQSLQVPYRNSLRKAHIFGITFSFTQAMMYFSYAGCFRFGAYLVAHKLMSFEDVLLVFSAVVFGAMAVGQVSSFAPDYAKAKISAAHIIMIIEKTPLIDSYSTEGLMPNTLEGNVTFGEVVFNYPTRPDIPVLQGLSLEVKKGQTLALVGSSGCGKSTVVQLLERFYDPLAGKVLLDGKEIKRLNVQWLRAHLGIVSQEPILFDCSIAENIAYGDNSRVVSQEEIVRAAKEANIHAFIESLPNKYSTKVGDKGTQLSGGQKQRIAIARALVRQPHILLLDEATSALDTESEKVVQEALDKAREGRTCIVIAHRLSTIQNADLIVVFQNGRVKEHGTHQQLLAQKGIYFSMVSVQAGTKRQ
Outline: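 Transport run in LLC-PK1 or MDCKII cells, parental or transfected (L-MDR1 human MDR1, L-Mdr1a rodent Mdr1a, M-BCRP human BCRP, M-Bcrp rodent Bcrp). Cells were grown on semipermeable inserts and assayed bidirectionally on day 3 or 4 after seeding. Donor medium held 1 μM test compound plus 10 μM Lucifer yellow to check monolayer integrity. Receiver medium lacked phenol red, with or without inhibitor: zosuquidar 1 μM for MDR1/Mdr1a, Ko143 1 μM for BCRP/Bcrp. Reference substrates served as activity controls.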

SMN protein [6] = assay: SMN protein levels in tissues of C/C‐allele SMA mice; assay type: in vivo; conditions: 10 mg/kg/day PO, 10 days, Study 12
Outline: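 Adult C/C-allele SMA mice (FVB.129(B6) background) started dosing at ~7 weeks. Dosing was once-daily oral, as a suspension in 0.5% HPMC/0.1% Tween 80. Mice were killed by CO2 1 h after the last dose; tissues were unperfused, homogenized and diluted in RIPA. SMN was measured by HTRF in duplicate (averaged) against a recombinant human SMN standard curve, and total protein by BCA. Result: SMN/total protein per treated mouse ÷ vehicle-group mean.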

[7] = monkeys; dosing in MOONFISH suspended because of it; ref not given; cited from earlier work
[8] = Phase 1 MOONFISH trial, patients with Type 2 and 3 SMA; ref NCT03032172; cited from earlier work
[9] = monkeys, Study 10, after 22 weeks' treatment‐free recovery period
[10] = two cynomolgus monkeys, Study 9

Cc1cn2nc(-c3cc(=O)n4cc(N5CCNC6(CC6)C5)ccc4n3)cc(C)c2n1 [risdiplam, 7‐(4,7‐diazaspiro[2.5]octan‐7‐yl)‐2‐(2,8‐dimethylimidazo[1,2‐b]pyridazin‐6‐yl)pyrido[1,2‐a]pyrimidin‐4‐one]
survival of SMNΔ7 mice (SMNΔ7 mice): prolonged survival | increase in SMN protein levels in brain (SMN protein [1]; 0.1 mg/kg/day): 28% | increase in SMN protein levels in muscle (SMN protein [1]; 0.1 mg/kg/day): 32% | increase in SMN protein levels in brain (SMN protein [1]; 1 mg/kg/day): 206% | increase in SMN protein levels in muscle (SMN protein [1]; 1 mg/kg/day): 210% | Kp at 90 days [2]: 0.92 | predicted CSF‐to‐unbound plasma partition coefficient (pKp,uu) [3]: 0.33 | average increase in functional SMN protein in the blood of patients with SMA (SMN protein [4]): up to 2.5 fold | concentration at 7 days ([5]; CSF): 53.5 ng/mL | Kp at 7 days ([5]; bone marrow / plasma): ~5 | concentration at 7 days ([5]; brain): 783 ng/g | concentration at 6 weeks after the last dose ([5]; duodenum): < 1 ng/g | Kp at 7 days ([5]; kidney / plasma): 10 | concentration at 6 weeks after the last dose ([5]; kidney): ~4 ng/g | concentration at 6 weeks after the last dose ([5]; larynx): < 1 ng/g | concentration at 6 weeks after the last dose ([5]; liver): ~4 ng/g | concentration at 7 days ([5]; muscle): 668 ng/g | concentration at 7 days ([5]; plasma (unbound)): 119 ng/mL | concentration at 7 days ([5]; plasma): 794 ng/mL | Kp at 7 days ([5]; spleen / plasma): ~5 | concentration at 6 weeks after the last dose ([5]; spleen): < 1 ng/g | drug level in CSF [5, 9]: below the limit of quantification (BLQ) | drug level in brain [5, 9]: below the limit of quantification (BLQ) | drug level in plasma [5, 9]: below the limit of quantification (BLQ) | average cortex/brain stem concentrations ratio ([5]; monkeys, Study 10, n = 22): 1.10 | difference of brain drug level from total plasma concentration [5, 10]: less than 30% | difference of heart drug level from total plasma concentration [5, 10]: less than 30% | difference of larynx drug level from total plasma concentration [5, 10]: less than 30% | difference of muscle drug level from total plasma concentration [5, 10]: less than 30%

nusinersen
median lifespan (severe SMA mice; intracerebroventricular administration): 16 days | median lifespan (severe SMA mice; subcutaneous injections): 108 days

CCc1nc(C)cn2nc(-c3cc(=O)n4cc(C5CCN(C)CC5)cc(C)c4n3)cc12 [RG7800, 2‐(4‐ethyl‐6‐methyl‐pyrazolo[1,5‐a]pyrazin‐2‐yl)‐9‐methyl‐7‐(1‐methyl‐4‐piperidyl)pyrido[1,2‐a]pyrimidin‐4‐one]
substrate of human MDR1 (human MDR1): not a substrate of human MDR1 | SMN protein increase from baseline in heart (SMN protein [6]): 31% | SMN protein increase from baseline in muscle (SMN protein [6]): 23% | SMN protein increase in pancreas (SMN protein [6]): fourfold | findings in long‐term nonclinical safety studies [7]: off‐target retinal findings | serious adverse events [8]: no serious adverse events were reported
